Measured values as given in ChEMBL document CHEMBL4480441, “Discovery and development of novel rhodanine derivatives targeting enoyl-acyl carrier protein reductase” (Bioorg Med Chem, 2019).
Converted amounts (≈) assume the structure as drawn.

Tests used:
[1] = test system: Mycobacterium tuberculosis; test: Antitubercular activity against Mycobacterium tuberculosis measured after 48 hrs by luminescence based serial dilution method; type: functional
[2] = biological target: T1, Enoyl-[acyl-carrier-protein] reductase [NADH] (Mycobacterium tuberculosis, UniProt P9WGR1); test: Inhibition of recombinant Mycobacterium tuberculosis InhA expressed in Escherichia coli […] pLysS using trans-2-decenoyl-N-acetylcysteamine as substrate by spectrophotometric method
T1 sequence (P9WGR1 whole entry): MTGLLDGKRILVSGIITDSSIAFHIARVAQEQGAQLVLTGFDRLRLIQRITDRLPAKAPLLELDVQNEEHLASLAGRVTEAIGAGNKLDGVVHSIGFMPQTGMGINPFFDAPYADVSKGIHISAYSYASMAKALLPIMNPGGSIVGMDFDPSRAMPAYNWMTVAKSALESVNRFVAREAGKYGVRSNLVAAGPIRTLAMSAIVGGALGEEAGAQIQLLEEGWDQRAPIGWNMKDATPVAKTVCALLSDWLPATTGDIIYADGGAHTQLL

[3] = test system: Staphylococcus aureus; test: Antimicrobial activity against […] Staphylococcus aureus ATCC 29213 measured after 48 hrs; type: functional; conditions: ATCC 29213, 48 h
In short: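 Brucella broth with 10% heat-inactivated horse serum. Inoculum of 1×10^5 bacteria per well, exposed to a range of compound concentrations at 37 °C for 48 h. Absorbance read at 590 nm. Drug-free wells served as growth control and medium-only wells as blank. MIC is the concentration giving 80% growth inhibition.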

[4] = biological target: DNA gyrase (Escherichia coli, UniProt P0AES4+P0AES6); test: Inhibition of Escherichia coli DNA gyrase assessed as reduction in enzyme-mediated supercoiling of relaxed pBR322 DNA measured after 60 mins by electrophoresis method; type: protein-complex assay
[5] = biological target: T2, 3-oxoacyl-[acyl-carrier-protein] synthase 3 (Escherichia coli, UniProt C3TDZ2); test: Inhibition of Escherichia coli KAS3 expressed in Escherichia coli BL21(DE3)
T2 sequence (C3TDZ2 whole entry): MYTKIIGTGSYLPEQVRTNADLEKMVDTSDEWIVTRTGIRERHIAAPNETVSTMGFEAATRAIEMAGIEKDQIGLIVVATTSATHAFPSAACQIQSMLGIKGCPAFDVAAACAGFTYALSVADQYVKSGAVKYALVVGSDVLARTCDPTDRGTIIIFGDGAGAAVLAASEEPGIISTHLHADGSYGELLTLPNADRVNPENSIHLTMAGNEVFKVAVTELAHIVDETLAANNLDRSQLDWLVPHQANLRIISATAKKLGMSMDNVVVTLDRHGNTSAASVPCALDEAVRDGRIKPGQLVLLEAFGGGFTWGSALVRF

[6] = test system: Pseudomonas aeruginosa; test: Antimicrobial activity against Pseudomonas aeruginosa […] measured after 48 hrs by p-iodonitrotetrazolium violet dye based serial dilution test; type: functional
[7] = Cytotoxicity against HEK293 cells after 48 hrs by MTT assay; type: cell-based; conditions: human, read-out: MIC
[8] = test system: Staphylococcus aureus; test: Antimicrobial activity against methicillin-sensitive Staphylococcus aureus ATCC 25923 measured after 48 hrs; type: functional; conditions: ATCC 25923, 48 h
In short: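 Brucella broth with 10% heat-inactivated horse serum. Inoculum of 1×10^5 bacteria per well, exposed to a range of compound concentrations for 48 h at 37 °C. Read as absorbance at 590 nm, with compound-free wells as control and medium-only wells as blank. Percent growth inhibition was calculated, and the concentration giving 80% inhibition was taken as the MIC.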

COc1ccccc1/C=C1/SC(=S)N(CC(=O)c2ccccc2)C1=O
MIC [1]: 30.4 µM (≈ 11.2 µg/mL)
IC50 [2]: 28.1 µM

Oc1cc(Cl)ccc1Oc1ccc(Cl)cc1Cl [TRICLOSAN]
MIC [3]: 0.68 µM (≈ 0.197 µg/mL)
MIC [1]: 8.65 µM (≈ 2.5 µg/mL)
IC50 [4]: > 1000 µM
IC50 [5]: 850 µM
MIC [6]: 1.25 µM (≈ 0.362 µg/mL)
MCC at 48 h [7]: 20.5 µM
MIC [8]: 0.39 µM (≈ 0.113 µg/mL)

COc1cccc(/C=C2/SC(=S)N(CC(=O)c3ccccc3)C2=O)c1
MIC [1]: 20.5 µM (≈ 7.57 µg/mL)
IC50 [2]: 22.6 µM

COc1ccc(C(=O)CN2C(=O)/C(=C\c3ccccc3OC)SC2=S)cc1
MIC [1]: 9.27 µM (≈ 3.7 µg/mL)
IC50 [2]: 16.8 µM

CN(C)c1ccc(/C=C2/SC(=S)N(CC(=O)c3ccccc3)C2=O)cc1
MIC [1]: 12.6 µM (≈ 4.82 µg/mL)
IC50 [2]: 17.4 µM

COc1ccc(C(=O)CN2C(=O)/C(=C\c3cccc(Cl)c3)SC2=S)cc1
MIC [3]: 3.88 µM (≈ 1.57 µg/mL)
MIC [1]: 2.02 µM (≈ 0.816 µg/mL)
MIC [6]: 5.05 µM (≈ 2.04 µg/mL)
MCC at 48 h [7]: > 200 µM
MIC [8]: 2.16 µM (≈ 0.872 µg/mL)
IC50 [2]: 7.84 µM

CC(/C=C1\SC(=S)N(CC(=O)O)C1=O)=C\c1ccccc1
MIC [1]: > 200 µM
IC50 [2]: > 200 µM

COc1ccc(C(=O)CN2C(=O)/C(=C\c3ccc(C)cc3)SC2=S)cc1
MIC [3]: 10.2 µM (≈ 3.91 µg/mL)
MIC [1]: 0.49 µM (≈ 0.188 µg/mL)
MIC [6]: 8.12 µM (≈ 3.11 µg/mL)
MCC at 48 h [7]: 195 µM
MIC [8]: 6.15 µM (≈ 2.36 µg/mL)
IC50 [2]: 5.02 µM

COc1ccc(C(=O)CN2C(=O)/C(=C\c3ccc(Br)cc3)SC2=S)cc1
MIC [1]: 4.04 µM (≈ 1.81 µg/mL)
IC50 [2]: 12.1 µM

O=C(CN1C(=O)/C(=C\c2ccc(F)cc2)SC1=S)c1ccccc1
MIC [1]: 57.4 µM (≈ 20.5 µg/mL)
IC50 [2]: 55 µM

COc1ccc(C(=O)CN2C(=O)/C(=C\c3cc(OC)c(OC)c(OC)c3)SC2=S)cc1
MIC [3]: 1.54 µM (≈ 0.708 µg/mL)
MIC [1]: 0.29 µM (≈ 0.133 µg/mL)
IC50 [4]: > 1000 µM
IC50 [5]: 900 µM
MIC [6]: 0.95 µM (≈ 0.437 µg/mL)
MCC at 48 h [7]: > 200 µM
MIC [8]: 1.24 µM (≈ 0.57 µg/mL)
IC50 [2]: 2.55 µM

COc1ccc(C(=O)CN2C(=O)/C(=C\c3ccccc3Cl)SC2=S)cc1
MIC [1]: 7.83 µM (≈ 3.16 µg/mL)
IC50 [2]: 15.3 µM

CC(=O)Nc1ccc(/C=C2/SC(=S)N(CC(=O)c3ccccc3)C2=O)cc1
MIC [1]: 3.18 µM (≈ 1.26 µg/mL)
IC50 [2]: 11.6 µM

O=C(CN1C(=O)/C(=C\c2ccc(Br)cc2)SC1=S)c1ccccc1
MIC [1]: 21.1 µM (≈ 8.83 µg/mL)
IC50 [2]: 23.9 µM

COc1cc(/C=C2/SC(=S)N(CC(=O)c3ccccc3)C2=O)cc(OC)c1OC
MIC [3]: 7.2 µM (≈ 3.09 µg/mL)
MIC [1]: 0.38 µM (≈ 0.163 µg/mL)
IC50 [4]: > 1000 µM
IC50 [5]: 780 µM
MIC [6]: 5.41 µM (≈ 2.32 µg/mL)
MCC at 48 h [7]: > 200 µM
MIC [8]: 4.61 µM (≈ 1.98 µg/mL)
IC50 [2]: 3.12 µM

COc1ccc(C(=O)CN2C(=O)/C(=C\c3ccc(Cl)cc3)SC2=S)cc1
MIC [1]: 8.62 µM (≈ 3.48 µg/mL)
IC50 [2]: 16.5 µM

NNC(=O)c1ccncc1 [ISONIAZID]
MIC [3]: 1.42 µM (≈ 0.195 µg/mL)
MIC [1]: 0.58 µM (≈ 0.0795 µg/mL)
IC50 [4]: > 1000 µM
IC50 [5]: > 1000 µM
MIC [6]: 2.85 µM (≈ 0.391 µg/mL)
MCC at 48 h [7]: 120 µM
MIC [8]: 1.26 µM (≈ 0.173 µg/mL)
IC50 [2]: 8.29 µM

COc1ccc(/C=C2/SC(=S)N(CC(=O)c3ccccc3)C2=O)cc1
MIC [3]: 4.15 µM (≈ 1.53 µg/mL)
MIC [1]: 2.95 µM (≈ 1.09 µg/mL)
MIC [6]: 4.83 µM (≈ 1.78 µg/mL)
MCC at 48 h [7]: 167 µM
MIC [8]: 4.28 µM (≈ 1.58 µg/mL)
IC50 [2]: 8.24 µM

O=C(CN1C(=O)/C(=C\c2ccccc2Cl)SC1=S)c1ccccc1
MIC [1]: 25.5 µM (≈ 9.53 µg/mL)
IC50 [2]: 25.8 µM

O=C(CN1C(=O)/C(=C\c2ccc(O)cc2)SC1=S)c1ccccc1
MIC [1]: 33.1 µM (≈ 11.8 µg/mL)
IC50 [2]: 35.3 µM

O=C(CN1C(=O)/C(=C\c2cccc(Cl)c2)SC1=S)c1ccccc1
MIC [1]: 40.9 µM (≈ 15.3 µg/mL)
IC50 [2]: 47.3 µM

O=C(CN1C(=O)/C(=C\c2ccc(Cl)cc2)SC1=S)c1ccccc1
MIC [1]: 48.2 µM (≈ 18 µg/mL)
IC50 [2]: 50.1 µM

O=C(CN1C(=O)/C(=C\c2ccc([N+](=O)[O-])cc2)SC1=S)c1ccccc1
MIC [1]: 36.5 µM (≈ 14 µg/mL)
IC50 [2]: 43.5 µM

O=C(CN1C(=O)/C(=C\c2ccccc2)SC1=S)c1ccccc1
MIC [1]: 32.3 µM (≈ 11 µg/mL)
IC50 [2]: 40.2 µM

COc1ccc(C(=O)CN2C(=O)/C(=C\c3ccc(F)cc3)SC2=S)cc1
MIC [1]: 17.8 µM (≈ 6.9 µg/mL)
IC50 [2]: 20.1 µM

Cc1ccc(/C=C2/SC(=S)N(CC(=O)c3ccccc3)C2=O)cc1
MIC [1]: 15.1 µM (≈ 5.34 µg/mL)
IC50 [2]: 17.5 µM
